“And” between values parts separate entries of the source, which are not always exact repeats. Equal values may be shown once.
Tests used:
[1] = system: CYP3A4; assay: Clinical drug-drug interaction: ratio; assay type: in vivo, human; conditions: (midazolam + tenapanor)/midazolam; tenapanor 15 mg twice daily; healthy volunteers
[2] = assay type: in vivo, human; conditions: plasma; midazolam 7.5 mg oral single dose alone, day 1
[3] = system: CYP2B6 mRNA; assay: CYP mRNA induction in HepaRG cell cultures; assay type: in vitro ADME, human; conditions: 24 hours; for maximal increase in CYP2B6 mRNA levels relative to vehicle control: positive controls
[4] = Safety and tolerability; assay type: in vivo, human
[5] = molecular target: CYP2C9 (Homo sapiens, UniProt P11712); assay: Reversible CYP inhibition in human liver microsomes, diclofenac marker; assay type: in vitro ADME
CYP2C9, sequence (P11712 whole entry): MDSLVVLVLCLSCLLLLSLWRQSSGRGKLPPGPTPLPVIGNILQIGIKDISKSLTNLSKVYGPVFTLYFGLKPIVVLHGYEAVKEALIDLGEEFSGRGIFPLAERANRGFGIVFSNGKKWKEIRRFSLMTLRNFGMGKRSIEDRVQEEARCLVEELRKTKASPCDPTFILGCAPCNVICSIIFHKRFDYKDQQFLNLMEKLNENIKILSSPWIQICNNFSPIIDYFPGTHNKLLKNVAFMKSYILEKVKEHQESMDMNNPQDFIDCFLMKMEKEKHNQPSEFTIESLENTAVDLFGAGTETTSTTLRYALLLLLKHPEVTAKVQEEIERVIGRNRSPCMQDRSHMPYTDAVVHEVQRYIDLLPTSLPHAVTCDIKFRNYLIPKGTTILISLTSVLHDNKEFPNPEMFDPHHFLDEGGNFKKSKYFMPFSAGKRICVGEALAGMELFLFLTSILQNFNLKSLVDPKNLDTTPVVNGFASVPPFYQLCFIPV
Procedure, shortened: (§1)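 A cocktail at or below KM was incubated 5 min at 37°C with NADPH in 150-donor pooled human liver microsomes: phenacetin 30 μM (CYP1A2), diclofenac 10 μM (CYP2C9), (S)-mephenytoin 35 μM (CYP2C19), bufuralol 5 μM (CYP2D6), midazolam 3 μM (CYP3A4/5). Test compound was run at 0.1–30 μM (six levels), in triplicate. TCA quench, then LC-MS/MS (MRM) of metabolites. IC50 was fitted from % of DMSO-control activity versus log concentration; inhibition only at top concentration was reported as >30 μM.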

[6] = molecular target: CYP2D6 (Homo sapiens, UniProt P10635); assay: Reversible CYP inhibition in human liver microsomes, bufuralol marker; assay type: in vitro ADME
CYP2D6, sequence (P10635 whole entry): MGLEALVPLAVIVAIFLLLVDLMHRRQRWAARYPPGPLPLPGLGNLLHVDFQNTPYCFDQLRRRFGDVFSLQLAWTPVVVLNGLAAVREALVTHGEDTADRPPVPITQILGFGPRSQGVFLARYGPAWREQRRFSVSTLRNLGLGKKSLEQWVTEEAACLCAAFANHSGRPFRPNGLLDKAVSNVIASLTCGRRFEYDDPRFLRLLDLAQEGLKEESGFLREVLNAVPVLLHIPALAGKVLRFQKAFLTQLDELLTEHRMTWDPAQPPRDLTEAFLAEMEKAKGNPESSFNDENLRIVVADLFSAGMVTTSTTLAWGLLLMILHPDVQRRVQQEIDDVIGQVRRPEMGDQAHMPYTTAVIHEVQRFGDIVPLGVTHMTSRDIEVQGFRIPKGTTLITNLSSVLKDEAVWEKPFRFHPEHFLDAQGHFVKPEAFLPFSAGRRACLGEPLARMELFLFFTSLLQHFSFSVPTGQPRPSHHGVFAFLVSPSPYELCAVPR
Procedure, shortened: as §1

[7] = molecular target: T1, CYP2B6 (Homo sapiens, UniProt P20813); assay: Reversible CYP inhibition in human liver microsomes, bupropion marker; assay type: in vitro ADME
T1 sequence (P20813 1-491): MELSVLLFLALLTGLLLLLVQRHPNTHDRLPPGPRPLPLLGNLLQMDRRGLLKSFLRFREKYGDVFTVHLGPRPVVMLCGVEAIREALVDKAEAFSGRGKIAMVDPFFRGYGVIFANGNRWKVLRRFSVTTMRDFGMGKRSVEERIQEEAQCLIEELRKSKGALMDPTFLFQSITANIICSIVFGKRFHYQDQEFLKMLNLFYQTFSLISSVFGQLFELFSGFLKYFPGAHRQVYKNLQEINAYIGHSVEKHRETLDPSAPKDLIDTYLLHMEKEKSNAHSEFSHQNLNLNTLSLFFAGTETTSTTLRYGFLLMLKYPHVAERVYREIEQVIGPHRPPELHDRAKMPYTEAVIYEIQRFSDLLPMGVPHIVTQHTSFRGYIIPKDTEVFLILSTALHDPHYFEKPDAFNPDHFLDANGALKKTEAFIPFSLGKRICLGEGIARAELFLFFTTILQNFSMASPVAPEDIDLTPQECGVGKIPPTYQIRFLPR
Procedure, shortened: (§2)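 Pooled human liver microsomes (150 donors) with NADPH, 10 min at 37°C, using a substrate cocktail at or below KM: bupropion 80 μM (CYP2B6), amodiaquine 2 μM (CYP2C8), nifedipine 25 μM. Test compound was run at six levels, 0.1–30 μM, in triplicate. TCA quench, then metabolite by LC-MS/MS (MRM). IC50 came from a fit of % DMSO-control activity against log concentration; inhibition only at 30 μM was reported as >30 μM.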

[8] = system: HepaRG cells; assay: Cytotoxicity in the HepaRG induction experiments; assay type: cell-based, human
[9] = system: CYP3A4/5; assay type: in vitro ADME; conditions: human, human liver microsomes, probe midazolam 3 μM (1-OH-midazolam formation)
Procedure, shortened: as §1

[10] = system: CYP1A2 mRNA; assay: CYP mRNA induction in HepaRG cell cultures; assay type: in vitro ADME, human; conditions: 24 hours
[11] = system: CYP3A4 mRNA; conditions: HepaRG, 24 hours
[12] = molecular target: T2, CYP1A2 (Homo sapiens, UniProt P05177); assay: Reversible CYP inhibition in human liver microsomes, phenacetin marker; assay type: in vitro ADME; conditions: probe phenacetin 30 μM (paracetamol formation)
T2 sequence (P05177 1-516): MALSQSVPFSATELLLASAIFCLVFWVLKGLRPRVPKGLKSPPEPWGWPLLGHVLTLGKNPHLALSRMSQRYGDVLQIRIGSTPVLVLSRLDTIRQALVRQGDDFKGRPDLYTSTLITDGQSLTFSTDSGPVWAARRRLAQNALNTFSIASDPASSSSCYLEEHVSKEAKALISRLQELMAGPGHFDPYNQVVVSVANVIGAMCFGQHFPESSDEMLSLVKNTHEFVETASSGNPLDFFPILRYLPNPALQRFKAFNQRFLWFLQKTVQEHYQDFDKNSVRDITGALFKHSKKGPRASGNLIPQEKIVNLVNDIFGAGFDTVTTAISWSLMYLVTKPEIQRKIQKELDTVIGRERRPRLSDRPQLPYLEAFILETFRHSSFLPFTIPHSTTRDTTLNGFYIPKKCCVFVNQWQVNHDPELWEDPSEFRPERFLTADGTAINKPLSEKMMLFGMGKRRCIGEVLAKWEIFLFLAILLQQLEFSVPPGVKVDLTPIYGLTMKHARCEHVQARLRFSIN
Procedure, shortened: as §1

[13] = patients with CKD stage 5D on dialysis; in 387 of 390 serum samples; cited from earlier work
[14] = molecular target: CYP2C19 (Homo sapiens, UniProt P33261); assay: Reversible CYP inhibition in human liver microsomes; assay type: in vitro ADME
CYP2C19, sequence (P33261 whole entry): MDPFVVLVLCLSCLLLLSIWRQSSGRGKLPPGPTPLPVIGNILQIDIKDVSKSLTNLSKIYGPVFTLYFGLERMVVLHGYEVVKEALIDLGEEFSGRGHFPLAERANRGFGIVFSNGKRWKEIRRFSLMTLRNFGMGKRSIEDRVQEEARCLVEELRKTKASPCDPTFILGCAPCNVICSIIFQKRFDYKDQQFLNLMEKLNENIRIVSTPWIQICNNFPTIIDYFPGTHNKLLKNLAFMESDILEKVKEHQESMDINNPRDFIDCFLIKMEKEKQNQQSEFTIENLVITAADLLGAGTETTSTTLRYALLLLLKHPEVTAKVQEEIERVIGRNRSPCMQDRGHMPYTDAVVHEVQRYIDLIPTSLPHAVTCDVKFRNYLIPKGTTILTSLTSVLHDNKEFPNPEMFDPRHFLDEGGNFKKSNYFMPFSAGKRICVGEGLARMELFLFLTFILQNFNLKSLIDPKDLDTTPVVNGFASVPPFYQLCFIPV
Procedure, shortened: as §1

[15] = molecular target: T3, CYP2C8 (Homo sapiens, UniProt P10632); assay: Reversible CYP inhibition in human liver microsomes, amodiaquine marker; assay type: in vitro ADME
T3 sequence (P10632 1-490): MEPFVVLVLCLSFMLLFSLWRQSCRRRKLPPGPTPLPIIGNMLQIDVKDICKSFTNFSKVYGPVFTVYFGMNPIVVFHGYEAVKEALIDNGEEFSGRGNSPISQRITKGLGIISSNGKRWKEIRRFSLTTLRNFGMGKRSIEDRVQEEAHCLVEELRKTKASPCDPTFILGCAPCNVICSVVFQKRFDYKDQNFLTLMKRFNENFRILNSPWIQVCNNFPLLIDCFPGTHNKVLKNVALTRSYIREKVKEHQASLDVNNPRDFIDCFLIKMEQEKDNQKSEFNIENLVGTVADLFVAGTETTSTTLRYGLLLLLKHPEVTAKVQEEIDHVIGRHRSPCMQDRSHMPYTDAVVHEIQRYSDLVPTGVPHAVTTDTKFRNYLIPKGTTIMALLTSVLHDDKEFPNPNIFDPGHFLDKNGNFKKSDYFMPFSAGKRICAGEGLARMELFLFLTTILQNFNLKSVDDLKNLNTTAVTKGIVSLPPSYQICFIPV
Procedure, shortened: as §2

[16] = tenapanor 15 mg twice daily alone
[17] = concentrations of up to 20 μM, all experiments

OCc1ncc2n1-c1ccc(Cl)cc1C(c1ccccc1F)=NC2 [1‐OH‐midazolam]
AUC0-t ratio (90%CI), geometric least-squares means [1]: 110 (104‐116) % | AUC ratio (90%CI), geometric least-squares means [1]: 110 (103‐116) % | Cmax ratio (90%CI), geometric least-squares means [1]: 103 (87.2‐122) % | AUC0-t, arithmetic mean (SD) [2]: 52.1 (29.7) ng·h/mL | AUC0-t, geometric mean (GCV%) [2]: 47.2 (43.1) ng·h/mL | AUC, arithmetic mean (SD) [2]: 54.1 (31.6) ng·h/mL | AUC, geometric mean (GCV%) [2]: 48.8 (43.6) ng·h/mL | Cmax, arithmetic mean (SD) [2]: 26.6 (12.0) ng/mL | Cmax, geometric mean (GCV%) [2]: 24.1 (47.8) ng/mL | t1/2, arithmetic mean (SD) [2]: 5.14 (2.22) h | t1/2, geometric mean (GCV%) [2]: 4.64 (50.0) h | tmax, median (range) [2]: 0.50 (0.25‐0.55) h

Cc1ncc2n1-c1ccc(Cl)cc1C(c1ccccc1F)=NC2O (centres unmarked) [4‐OH‐midazolam]
AUC0-t ratio (90%CI), geometric least-squares means [1]: 106 (99.1‐113) % | AUC ratio (90%CI), geometric least-squares means [1]: 105 (98.7‐111) % | Cmax ratio (90%CI), geometric least-squares means [1]: 105 (90.5‐122) % | AUC0-t, arithmetic mean (SD) [2]: 5.65 (1.50) ng·h/mL | AUC0-t, geometric mean (GCV%) [2]: 5.47 (26.9) ng·h/mL | AUC, arithmetic mean (SD) [2]: 6.14 (1.56) ng·h/mL | AUC, geometric mean (GCV%) [2]: 5.96 (25.3) ng·h/mL | Cmax, arithmetic mean (SD) [2]: 2.11 (0.757) ng/mL | Cmax, geometric mean (GCV%) [2]: 1.99 (37.6) ng/mL | t1/2, arithmetic mean (SD) [2]: 2.48 (0.820) h | t1/2, geometric mean (GCV%) [2]: 2.37 (30.2) h | tmax, median (range) [2]: 0.50 (0.25‐1.02) h

Clc1ccc(-c2nc3sccn3c2C=NOCc2ccc(Cl)c(Cl)c2)cc1 [CITCO, 6‐[4‐chlorophenyl]imidazo[2,1‐b][1,3]thiazole‐5‐carbaldehyde O‐[3,4‐dichlorobenzyl]oxime]
maximal increase in CYP2B6 mRNA levels relative to vehicle control [3]: 13.2 fold

Cc1ncc2n1-c1ccc(Cl)cc1C(c1ccccc1F)=NC2 [Midazolam, midazolam, reference compound]
somnolence ([4]; healthy volunteers): 27/28 | volunteers reporting at least 1 AE ([4]; healthy volunteers): 27/28 | AUC0-t ratio (90%CI), geometric least-squares means [1]: 106 (100‐113) % | AUC ratio (90%CI), geometric least-squares means [1]: 107% and 107 (101‐113) % | Cmax ratio (90%CI), geometric least-squares means [1]: 104% and 104 (89.6‐122) % | tmax, median (range) [2]: 0.50 (0.25‐0.55) h

CN1Cc2c(Cl)cc(Cl)cc2[C@H](c2cccc(S(=O)(=O)NCCOCCOCCNC(=O)NCCCCNC(=O)NCCOCCOCCNS(=O)(=O)c3cccc([C@@H]4CN(C)Cc5c(Cl)cc(Cl)cc54)c3)c2)C1 [Tenapanor]
IC50 [5]: 14.2 ± 3.2 µM | volunteers reporting at least 1 AE ([4]; healthy volunteers): 9/27 | abdominal pain [4, 16]: 1 n | abnormal gastrointestinal sounds [4, 16]: 2 n | defecation urgency [4, 16]: 1 n | dizziness [4, 16]: 2 n | hypertrophy of tongue papillae [4, 16]: 1 n | gastrointestinal disorders ([4]; tenapanor 15 mg twice daily alone, of the 9 volunteers who reported AEs): 5 volunteers | IC50 [6]: 3.26 ± 0.54 µM | IC50 [7]: 15.4 ± 7.5 µM | induction of CYP2B6 mRNA expression [3, 17]: did not induce | cytotoxicity to HepaRG cells ([8]; 20 μM): not | cytotoxicity to HepaRG cells ([8]; 50 μM): cytotoxic | IC50 at 5 min [9]: 402 ± 32 nM | induction of CYP1A2 mRNA expression [10, 17]: did not induce | CYP3A4 mRNA induction as % of the positive control response ([11]; 1 of 4 experiments): 16.8% | induction of CYP3A4 mRNA expression ([11]; 1 of 4 experiments): up to 5.85 fold | influence on CYP3A4 mRNA levels ([11]; 3 of 4 experiments): not observed to influence | IC50 at 5 min [12]: > 30 µM | serum tenapanor [13]: below the limit of quantification | IC50 [14]: > 30 µM | Tenapanor IC50 (n = 3) ([14]; human liver microsomes, S-mephenytoin 35 μM to 4-OH-mephenytoin): No IC50 could be determined | IC50 [15]: 10.4 ± 3 µM

COc1ccc2[nH]c([S+]([O-])Cc3ncc(C)c(OC)c3C)nc2c1 (centres unmarked) [omeprazole, reference compound]
maximal increase in CYP1A2 mRNA levels relative to vehicle control ([10]; positive control): 32.0 fold

CCC1(c2ccccc2)C(=O)NC(=O)NC1=O [phenobarbital]
maximal increase in CYP2B6 mRNA levels relative to vehicle control [3]: 17.0 fold

From article PMC5599994 (Clinical Pharmacology in Drug Development, 2017)
